Measurements as given in ChEMBL document CHEMBL4602706, “Natural Product Evodiamine with Borate Trigger Unit: Discovery of Potent Antitumor Agents against Colon Cancer” (ACS Med Chem Lett, 2020).
Activity calls are given as the source filed them. The calls are words filed in the database; no cut-off is given here.

Experiments:
HCT-116 [1] = experiment: Antiproliferative activity against human HCT116 cells incubated for 72 hrs by CCK8 assay; format: functional, cell-based; conditions: Homo sapiens, HCT-116, 72 h; read-out: IC50
Procedure, shortened: (§1)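 HCT116, MCF-7 and A549 human cancer cell lines; antiproliferative activity read out by CCK8 assay. Evodiamine derivatives and camptothecin served as positive controls.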

MCF7 = experiment: Antiproliferative activity against human MCF7 cells incubated for 72 hrs by CCK8 assay; format: functional, cell-based; conditions: Homo sapiens, MCF7, 72 h; read-out: IC50; procedure, shortened: as §1
A549 = experiment: Antiproliferative activity against human A549 cells incubated for 72 hrs by CCK8 assay; format: functional, cell-based; conditions: Homo sapiens, A549, 72 h; read-out: IC50; procedure, shortened: as §1
[2] = target: T1, DNA topoisomerase 1 (Homo sapiens) (UniProt P11387); experiment: Inhibition of Top1 (unknown origin) at 500 uM using supercoiled pBR322 plasmid DNA as substrate incubated for 15 mins by PI staining based agarose gel electrophoresis analysis
T1 sequence (whole entry): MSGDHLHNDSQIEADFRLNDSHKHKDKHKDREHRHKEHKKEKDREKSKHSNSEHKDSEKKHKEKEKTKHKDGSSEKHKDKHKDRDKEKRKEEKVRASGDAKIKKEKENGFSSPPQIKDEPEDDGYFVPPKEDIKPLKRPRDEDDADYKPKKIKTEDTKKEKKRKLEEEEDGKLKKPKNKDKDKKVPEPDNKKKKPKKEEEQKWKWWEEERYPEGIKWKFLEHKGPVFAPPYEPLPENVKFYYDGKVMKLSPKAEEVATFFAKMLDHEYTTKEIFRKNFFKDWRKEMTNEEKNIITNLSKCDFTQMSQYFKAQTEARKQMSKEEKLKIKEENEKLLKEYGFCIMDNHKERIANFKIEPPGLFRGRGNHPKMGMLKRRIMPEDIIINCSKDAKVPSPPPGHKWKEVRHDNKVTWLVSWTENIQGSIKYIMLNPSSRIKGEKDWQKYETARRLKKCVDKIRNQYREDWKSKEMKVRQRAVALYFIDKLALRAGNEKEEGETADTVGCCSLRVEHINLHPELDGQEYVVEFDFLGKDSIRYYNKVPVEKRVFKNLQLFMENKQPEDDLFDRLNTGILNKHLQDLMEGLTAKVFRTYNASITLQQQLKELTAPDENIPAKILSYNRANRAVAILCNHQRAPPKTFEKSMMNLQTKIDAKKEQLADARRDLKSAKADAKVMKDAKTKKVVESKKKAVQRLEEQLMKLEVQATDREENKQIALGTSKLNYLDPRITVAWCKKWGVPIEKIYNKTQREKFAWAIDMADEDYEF
Procedure, shortened: (§2)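 Top1 inhibition tested at 500, 250 and 125 μM, and over 27.9 to 250 μM for selected compounds.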

[3] = target: T1, DNA topoisomerase 1 (Homo sapiens); experiment: Inhibition of Top1 (unknown origin) at 125 uM using supercoiled pBR322 plasmid DNA as substrate incubated for 15 mins by PI staining based agarose gel electrophoresis analysis; procedure, shortened: as §2
[4] = target: T1, DNA topoisomerase 1 (Homo sapiens); experiment: Inhibition of Top1 (unknown origin) at 83.3 uM using supercoiled pBR322 plasmid DNA as substrate incubated for 15 mins by PI staining based agarose gel electrophoresis analysis
[5] = target: T2, DNA topoisomerase II (Homo sapiens) (UniProt P11388+Q02880); experiment: Inhibition of Top2 (unknown origin) at 50 uM using supercoiled pBR322 plasmid DNA as substrate incubated for 30 mins by PI staining based agarose gel electrophoresis analysis; format: protein assay
[6] = target: T2, DNA topoisomerase II (Homo sapiens); experiment: Inhibition of Top2 (unknown origin) using supercoiled pBR322 plasmid as substrate incubated for 30 mins by PI staining based agarose gel electrophoresis analysis; format: protein assay
HCT-116 [7] = experiment: Induction of apoptosis in human HCT116 cells assessed as apoptotic cells at 0.05 uM incubated for 48 hrs by AnnexinV-FITC/PI staining based flow cytometric analysis (reference value: 6.25 to 8.23%); format: functional
Procedure, shortened: (§3)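 HCT116 cells exposed to 0.05, 0.2 or 0.4 μM for 48 h. Apoptotic cells quantified by flow cytometry, n = 3.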

HCT-116 [8] = experiment: Induction of apoptosis in human HCT116 cells assessed as apoptotic cells at 0.2 uM incubated for 48 hrs by AnnexinV-FITC/PI staining based flow cytometric analysis (reference value: 6.25 to 8.23%); format: functional; procedure, shortened: as §3
HCT-116 [9] = experiment: Induction of apoptosis in human HCT116 cells assessed as apoptotic cells at 0.4 uM incubated for 48 hrs by AnnexinV-FITC/PI staining based flow cytometric analysis (reference value: 6.25 to 8.23%); format: functional; procedure, shortened: as §3
HCT-116 [10] = experiment: Induction of cell cycle arrest in human HCT116 cells assessed as accumulation at G1 phase at 0.05 uM incubated for 24 hrs by propidium iodide staining based flow cytometry (reference value: 38.49 to 51.18%); format: functional
HCT-116 [11] = experiment: Induction of cell cycle arrest in human HCT116 cells assessed as accumulation at G1 phase at 0.2 uM incubated for 24 hrs by propidium iodide staining based flow cytometry (reference value: 38.49 to 51.18%); format: functional
HCT-116 [12] = experiment: Induction of cell cycle arrest in human HCT116 cells assessed as accumulation at G1 phase at 0.4 uM incubated for 24 hrs by propidium iodide staining based flow cytometry (reference value: 38.49 to 51.18%); format: functional
HCT-116 [13] = experiment: Induction of cell cycle arrest in human HCT116 cells assessed as accumulation at G2 phase at 0.05 uM incubated for 24 hrs by propidium iodide staining based flow cytometry (reference value: 18.51 to 20.82%); format: functional
HCT-116 [14] = experiment: Induction of cell cycle arrest in human HCT116 cells assessed as accumulation at G2 phase at 0.2 uM incubated for 24 hrs by propidium iodide staining based flow cytometry (reference value: 18.51 to 20.82%); format: functional
HCT-116 [15] = experiment: Induction of cell cycle arrest in human HCT116 cells assessed as accumulation at G2 phase at 0.4 uM incubated for 24 hrs by propidium iodide staining based flow cytometry (reference value: 18.51 to 20.82%); format: functional
HCT-116 [16] = experiment: Induction of cell cycle arrest in human HCT116 cells assessed as accumulation at S phase at 0.05 uM incubated for 24 hrs by propidium iodide staining based flow cytometry (reference value: 30.31 to 40.69%); format: functional
HCT-116 [17] = experiment: Induction of cell cycle arrest in human HCT116 cells assessed as accumulation at S phase at 0.2 uM incubated for 24 hrs by propidium iodide staining based flow cytometry (reference value: 30.31 to 40.69%); format: functional
HCT-116 [18] = experiment: Induction of cell cycle arrest in human HCT116 cells assessed as accumulation at S phase at 0.4 uM incubated for 24 hrs by propidium iodide staining based flow cytometry (reference value: 30.31 to 40.69%); format: functional
[19] = Drug metabolism in PBS buffer assessed as H2O2-mediated 3-Fluoro-10-hydroxy-14-methyl-8,13,13b,14-tetrahydro-7H-indolo[2',3':3,4]pyrido[2,1-b]quinazolin-5-one release rate at pH 7.4 incubated for 8 hrs in presence of 0.05 mM H2O2 by HPLC analysis; format: physicochemical; conditions: pH 7.4, 8 h
Procedure, shortened: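 Release of the parent compound after treatment with H2O2 at varied concentrations, including 0.05 mM, in PBS pH 7.4. Analysed by HPLC.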

[20] = Drug metabolism in human HCT116 cells assessed as 3-Fluoro-10-hydroxy-14-methyl-8,13,13b,14-tetrahydro-7H-indolo[2',3':3,4]pyrido[2,1-b]quinazolin-5-one release at 0.2 mM by UPLC-QTOF/MS analysis relative to control; format: ADME, cell-based; conditions: hct-116, 200 µM, TDE = time-dependent effect
[21] = Metabolic stability in mouse liver microsomes assessed as half life at 1 uM preincubated with compound followed by NADPH addition measured upto 45 mins by LC-MS/MS analysis; format: ADME, Microsome
Procedure, shortened: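 In vitro stability in liver microsomes; terminal half-life determined.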

HCT-116 [22] = experiment: Antitumour activity against human HCT116 cells xenografted in nude mouse assessed as tumour growth inhibition at 10 mg/kg, ip bid measured every two days for 21 days by caliper method relative to control; format: functional; conditions: HCT-116, ip, read-out: TGI
Procedure, shortened: (§4)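 HCT116 xenograft in mice. Dosing 10 mg/kg intraperitoneally over 21 consecutive days; tumour growth inhibition and body weight followed. Mean ± SEM, Student's t test versus vehicle group.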

[23] = Toxicity in nude mouse xenografted with human HCT116 cells assessed as change in body weight at 10 mg/kg, ip bid measured every two days for 21 days; format: organism-based, HCT-116; conditions: in vivo, 504 h; procedure, shortened: as §4
HCT-116 [24] = experiment: Induction of apoptosis in human HCT116 cells incubated for 48 hrs by AnnexinV-FITC/PI staining based flow cytometric analysis; format: functional, cell-based
[25] = Drug metabolism in human HCT116 cells assessed as 3-Fluoro-10-hydroxy-14-methyl-8,13,13b,14-tetrahydro-7H-indolo[2',3':3,4]pyrido[2,1-b]quinazolin-5-one release by measuring parent compound retention time incubated for 8 hrs by UPLC-QTOF/MS analysis; format: ADME, cell-based; conditions: hct-116, 8 h
Procedure, shortened: (§5)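 Compounds incubated with HCT116 cells; culture media analysed by HPLC after 8, 48 and 72 h. Relative release rate taken from relative peak areas; parent and product identified by retention time.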

[26] = Drug metabolism in human HCT116 cells assessed as 3-Fluoro-10-hydroxy-14-methyl-8,13,13b,14-tetrahydro-7H-indolo[2',3':3,4]pyrido[2,1-b]quinazolin-5-one release by measuring retention time incubated for 8 hrs by UPLC-QTOF/MS analysis; format: ADME, cell-based; conditions: hct-116, 8 h; procedure, shortened: as §5
HCT-116 [27] = experiment: Antitumour activity against human HCT116 cells xenografted in nude mouse assessed as tumour growth inhibition at 0.5 mg/kg, ip qd measured every two days for 21 days by caliper method relative to control; format: functional; conditions: HCT-116, ip, read-out: TGI
[28] = Toxicity in nude mouse xenografted with human HCT116 cells assessed as change in body weight at 0.5 mg/kg, ip qd measured every two days for 21 days; format: organism-based, HCT-116; conditions: in vivo, 504 h
[29] = Inhibition of porcine brain tubulin polymerization measured at 1 min interval for 15 to 30 mins by spectrophotometric method; parameters: species or system Sus scrofa

| Structure (SMILES) | IC50 (HCT-116 [1]) [nM] | IC50 (MCF7) [nM] | IC50 (A549) [nM] | inhibition [2] | inhibition [3] | inhibition [4] | inhibition [5] | inhibition [6] | Activity (HCT-116 [7]) | Activity (HCT-116 [8]) [%] | Activity (HCT-116 [9]) [%] | Activity (HCT-116 [10]) [%] | Activity (HCT-116 [11]) [%] | Activity (HCT-116 [12]) [%] | Activity (HCT-116 [13]) [%] | Activity (HCT-116 [14]) [%] | Activity (HCT-116 [15]) [%] | Activity (HCT-116 [16]) [%] | Activity (HCT-116 [17]) [%] | half-life at 1 µM [21] [min] | further results |
| --- | --- | --- | --- | --- | --- | --- | --- | --- | --- | --- | --- | --- | --- | --- | --- | --- | --- | --- | --- | --- | --- |
| CN1c2ccc(F)cc2C(=O)N2CCc3c([nH]c4ccc(OC(=O)OCc5ccc(B6OC(C)(C)C(C)(C)O6)cc5)cc34)C21 (configuration not stated) | 16 | 33 | 37 | Active | Active | Active | Active | Active | 41.28 - 42.28% | 55.64 | 61.73 | 34.32 | 8.82 | 4.95 | 26.88 | 45.49 | 56.25 | 38.8 | 45.69 | 8.36 | Activity (HCT-116 [18]): 38.8%; Drug metabolism [19]: Dose-dependent effect; Drug metabolism [20]: Tde; inhibition in vivo at 10 mg/kg (HCT-116 [22]): 64.4%; Activity [23]: Non-Toxic; Activity (HCT-116 [24]): Dose-dependent effect; Retention_time [25]: 11.4 min |
| CN1c2ccc(F)cc2C(=O)N2CCc3c([nH]c4ccc(OC(=O)OCc5ccc(B(O)O)cc5)cc34)C21 (configuration not stated) | 41 | 32 | 44 | Active | Active | Active | Active | Active | 44.4% | 54.28 | 64.47 | 14.09 | 7.6 | 5.41 | 29.47 | 43.45 | 51.23 | 56.44 | 48.96 | 0.74 | Activity (HCT-116 [18]): 43.36%; Drug metabolism [19]: Dose-dependent effect; Drug metabolism [20]: Tde; Activity (HCT-116 [24]): Dose-dependent effect; Retention_time [25]: 8.6 min |
| CN1c2ccc(F)cc2C(=O)N2CCc3c([nH]c4ccc(O)cc34)C21 (configuration not stated) | 27 | 31 | 29 | Active |  |  |  |  |  |  |  |  |  |  |  |  |  |  |  | 3.69 | Retention_time [26]: 7.3 min |
| CC[C@@]1(O)C(=O)OCc2c1cc1n(c2=O)Cc2cc3c(CN(C)C)c(O)ccc3nc2-1 [TOPOTECAN] |  |  |  |  |  |  |  |  |  |  |  |  |  |  |  |  |  |  |  |  | inhibition in vivo at 0.5 mg/kg (HCT-116 [27]): 68.8%; Activity [28]: Toxic |
| CN1c2ccccc2C(=O)N2CCc3c([nH]c4ccc(OC(=O)OCc5ccc(B(O)O)cc5)cc34)C21 (configuration not stated) | 52 | 140 | 130 | Active | Active |  | Active |  |  |  |  |  |  |  |  |  |  |  |  |  | IC50 [29]: 25700 nM |
